Most compounds without a hit are left out; they make up all but 3.1% or so of the library.
T cruzi inh = blocks replication of Trypanosoma cruzi. T. cruzi beta-gal in NIH3T3, luminescence, 90 h. hit rate 1.4% among 300,000. AID 1885. inhibition, % (test concentration not listed);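 active = mean inhibition across valid replicates above about 55%, limit read from the data; inconclusive = mean below that limit but half or more replicates reach it; inactive = mean below it, under half of replicates reach it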;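 also: signal also drops with host cell toxicity which is not excluded here; 0% = plate median of DMSO wells and 100% = zero luminescence signal; higher percent means less beta-gal luminescence so fewer parasites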
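Assay system: NIH/3T3 fibroblasts plus reporter T. cruzi. Amount: NIH/3T3 cells, 5,000 per well. Buffer or medium: DMEM, 2% fetal bovine serum. Doses: compound pinned at 50 nL/well, DMSO. Schedule: ≥90 h infection period, 3 h prior cell attachment. Signal: luminescent β-galactosidase signal after 60 min lysis. Read-out: parasite load inhibition, %.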
CSC inhib = blocks cancer stem cells. cancer stem cell-like cells viability, luminescence. inhibition, % at 7.5 µM. AID 2717. hit rate 1.1% among 300,000; in the data active = inhibition above about 75%; inconclusive = no clear call, values can overlap the other calls; tested in HMLE shEcad cells
HIF act = HIF pathway transcriptional activation. U2OS HRE-luciferase reporter, luminescence; normalized: DMSO 0%, desferrioxamine 100%. hit rate 0.32% among 300,000. activation, % at 7.5 µM (by protocol);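 active = mean activation of at least 10% of the iron chelator positive control signal, with at least half of replicates also reaching 10%; inconclusive = mean and replicate majority disagree about reaching 10%; inactive = mean and most replicates under 10%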
PolyA inhibitor = inhibitors of polyadenylation in S. cerevisiae; activity score, % at 12 µM; hit rate 0.02% among 300,000; S. cerevisiae SKY197-pL101 polyadenylation reporter, beta-gal luminescence; efflux-impaired pdr1/pdr3 knockout yeast; score 100 = 6 SD above DMSO;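 active = lowest replicate activity score at least 50, where 100 means six control SD above control mean; inconclusive = lowest score under 50 but half or more replicates reach 50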;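 also: yeast exposed to compound for 9 h at 30 °C; higher score means more reporter readthrough which indicates perturbed polyadenylation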
Calb FLC = C. albicans growth modulation with fluconazole | C. albicans CaCi-2 + fluconazole, Alamar Blue growth, 48 h | growth inhibition, % (test concentration not listed) | hit rate 0.57% among 300,000;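 active = growth inhibition above about 58% in most replicates, limit read from the data, passing the limit was not always enough; inconclusive = exactly half the replicates above a set limit; inactive = most replicates below a set limit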;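 also: all wells also contain fluconazole at 8 µg/ml as a sub-toxic cotreatment; 0% = median of DMSO wells and 100% = median of geldanamycin control wells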
Beta apoptosis = beta cell apoptosis inhibition; hit rate 0.8% among 300,000; protection from apoptosis, % (no concentration beside the values); AID 435005; INS-1E cytokine-induced death, ATP luminescence, 48 h; percent of positive-control rescue, neutral wells zero;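 active = Every replicate reaches about 75%, or at least half do and their mean reaches it too, limit read from the data; inconclusive = At least half of replicates reach the limit but their mean does not; inactive = Under half of replicates reach the limit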;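 also: 0% = cytokine-treated negative control wells and 100% = positive control rescue; higher means more ATP so stronger rescue from cytokine killing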
Numbers without * were called inactive; ? = inconclusive; · = no result given.

SMILES	T cruzi inh	CSC inhib	HIF act	PolyA inhibitor	Calb FLC	Beta apoptosis
COc1ccc(-c2c/c(=N\c3nc(-c4ccccc4)c(C)s3)c3ccccc3o2)cc1O	-10.1	79.8*	0.2	10.4	-2.7	28.2
COc1ccc(N(CCN2C(=O)c3ccccc3C2=O)C(=O)c2cccc([N+](=O)[O-])c2)cc1	-21.9	-1.1	-0.3	-8.8	15.6	1.0
CS(=O)(=O)c1cccc(C(=O)N(CCc2ccccc2)Cc2cccs2)c1	16.2	2.2	15.0*	6.7	16.0	-3.0
COc1ccccc1CCNC(=O)CNC(=O)c1ccc2ccccc2c1	9.8	-13.6	0.0	5.9	1.1	2.3
CCCCc1ccc(/C(C)=N/Nc2cc(N3CCOCC3)nc(C)n2)cc1	61.9*	79.9*	-0.4	3.0	5.1	12.8
Cc1cccc(NC(=O)COc2cccc3c2CCN(C)C3=O)c1C	10.6	-5.3	9.8*	0.3	-3.1	0.6
CCOC(=O)c1sc(NNC(=O)c2ccc(C)cc2)nc1C	-10.3	2.9	-0.3	10.3	4.8	-4.2
COc1ccc(CN2CCN(Cc3ccc(C(F)(F)F)cc3)CC2)c(OC)c1	49.3	59.8	0.4	-10.2	0.5	-2.0
CCOC(=O)c1c(NC(=S)N2CCN(C)CC2)sc(C)c1-c1ccccc1	61.3*	29.3	-0.4	2.3	-24.9	6.9
COc1ccc2cc(C(=O)N/N=C/c3sc4ccccc4c3O)ccc2c1	15.1	147.5*	0.3	2.3	-6.4	92.3*
COc1ccc(C2OC(=O)CC2C(=O)NCc2ccc(Cl)cc2)cc1OC (stereo not drawn)	-7.3	-16.6	1.5	-0.5	-11.2	-4.5
CCOC(=O)c1nc(Nc2ccc(Nc3ccccc3)cc2)c2ccccc2n1	16.3	·	0.5	-5.9	26.8	·
O=C(C1=C[C@H](c2ccc(Br)cc2)C[C@H](OCCCCO)O1)N1CCN(Cc2ccc3c(c2)OCO3)CC1	65.1*	-18.1	1.3	-6.4	7.2	1.1
S=c1[nH]nc(-c2cc(-c3ccccc3)n[nH]2)n1/N=C/C(Br)=C/c1ccccc1	12.0	83.0*	7.9	20.7	-6.1	?
NC(=O)N/N=C/c1ccc(OCc2cccc(Cl)c2)cc1	-26.0	·	2.6	4.3	24.4	·
Cc1cc(N(C)Cc2ccccc2)nc2cc(O)ccc12	-11.0	10.1	-22.4	0.7	-0.9	1.1
C/C(=C\c1ccc(C(=O)O)cc1)c1ccc2c(c1)C(C)(C)CCC2(C)C	·	100.7*	·	·	·	-15.3
C=CCC1NS(=O)(=O)O[C@H](CCCC)[C@@H]1O (stereo partly drawn)	-7.2	-21.4	-0.4	-5.9	-3.4	·
CCN(CC)S(=O)(=O)c1ccc(C(=O)Nc2cccc(C)c2)cc1	4.7	-6.8	0.5	-31.5	0.8	-2.0
Cc1nc(C(F)(F)F)c(C(=O)N/N=C(\N)c2ccccn2)s1	-15.4	10.0	-0.2	-15.0	0.8	77.0*
CC(C)(C)OC(=O)C[C@H]1C/C=C\C[C@H](CC(=O)N(CCO)Cc2ccccc2)C(=O)N[C@H](C(C)(C)C)COC1=O	·	-0.5	·	·	·	-4.7
Oc1ccc(O)c2c1C1c3ccccc3C2c2ccccc21	23.8	22.5	0.6	-9.6	78.2*	-13.1
Fc1ccc(NC(=S)Nc2cc(-c3ccccc3)[nH]n2)cc1Cl	34.3	87.6*	0.5	14.6	11.2	1.1
Cc1ccccc1N(CC(=O)NCc1ccccc1)C(=O)CCC(=O)Nc1nccs1	1.1	-28.6	-1.1	2.9	-5.6	4.1
COCc1nnc(NC(=O)c2ccc(S(=O)(=O)N3CCCc4ccccc43)cc2)o1	-41.5	50.4	0.0	-4.5	91.6*	13.7
SMILES	T cruzi inh	CSC inhib	HIF act	PolyA inhibitor	Calb FLC	Beta apoptosis
Cc1ccc(-n2c(SCC(=O)N/N=C/c3c(C)nn(-c4ccccc4)c3C)nc3ccccc3c2=O)cc1	36.2	?	-0.6	2.7	-4.6	21.9
CCOCCCNC(=O)c1cc2c(s1)-c1ccccc1SC2	-7.7	4.2	0.2	20.4	2.3	-2.8
COc1ccccc1-c1nc(-c2ccccn2)no1	-9.6	44.5	-2.5	15.8	0.9	·
CC(=O)c1ccc(S(=O)(=O)NC2CC(=O)N(c3cccc(F)c3)C2)cc1 (stereo not drawn)	-8.1	-6.3	-0.6	2.5	3.7	3.1
COC(=O)C1CCN(C(=O)CN(C)Cc2ccc(C(C)(C)C)cc2)CC1	66.9*	0.2	0.8	-15.1	80.1*	·
CCOC(=O)c1c(CSC(=N)N)n(-c2ccc(C)cc2)c2cc(Br)c(OC(C)=O)cc12	22.0	114.0*	0.6	-2.7	12.3	9.1
C/C(=C\C(=O)c1ccccc1)Nc1ccc(N2CCOCC2)cc1	64.2*	16.5	-0.5	-18.7	-5.7	6.4
Cc1c(C(=O)N(Cc2ccccc2)C(C)C)cnn1-c1ccccc1	8.3	-7.7	-0.6	-2.6	12.4	-5.7
COc1ccc(S(=O)(=O)N2CCC(C(=O)NCc3cccnc3)CC2)cc1C	1.7	10.6	0.2	3.9	20.6	10.2
COc1ccc(N2CCN(c3ncnc4scc(-c5ccc(C)cc5)c34)CC2)cc1	57.8*	51.8	1.3	14.1	-6.4	21.1
CC(CNC(=O)c1ccc(OC2CCN(Cc3ccccn3)CC2)cc1)c1ccccc1 (stereo not drawn)	-1.5	-11.6	2.3	-1.4	9.8	1.1
Cc1cc2c(cc1C)NC(c1c(C)n(C)n(-c3ccccc3)c1=O)C1=C(CC(C)(C)CC1=O)N2 (stereo not drawn)	55.0*	·	0.0	-13.3	6.0	0.8
O=C(O)CN1C(=O)/C(=C\c2cc(Br)ccc2OCc2ccc(F)cc2)SC1=S	0.1	41.2	0.8	-8.0	1.5	-11.8
Cc1cc(-c2ccc(N=Nc3c(S(=O)(=O)O)cc4cc(S(=O)(=O)O)cc(N)c4c3O)c(C)c2)ccc1N=Nc1c(S(=O)(=O)O)cc2cc(S(=O)(=O)O)cc(N)c2c1O	·	65.0	·	·	·	77.0*
CC1CC(C)CN(CC(O)COCc2ccccc2F)C1 (stereo not drawn)	-24.2	-8.3	-0.7	3.3	5.9	-1.1
CCc1ccc(NC(=O)c2cnc(SC)nc2C)cc1	7.7	-0.8	-0.8	-23.9	-2.1	-3.7
Nc1c(-c2ccccc2)nc(Cl)nc1-c1ccccc1	3.3	-0.2	-0.2	-13.5	1.4	-6.0
CN(C)CCCN(C(=O)c1ccc(S(=O)(=O)N2CCc3ccccc3C2)cc1)c1nc2ccc(F)cc2s1	24.8	91.1*	-4.2	-6.0	-2.4	62.3
C=CCn1c(C)nnc1SCC(=O)Nc1nccs1	-6.5	-5.0	-0.1	3.6	·	-2.2
CC(=O)Nc1ccc2nc(NC(=O)COc3ccccc3C)sc2c1	-12.3	-20.2	11.7*	-18.5	-41.6	-6.6
O=C(NC1CCCC1)C(c1ccccn1)N(C(=O)c1csnn1)c1ccc(F)cc1 (stereo not drawn)	5.3	2.4	0.2	-2.1	-10.9	-16.8
CC(=O)c1cccc(CN2CCCC(CCC(=O)NCc3ccccc3F)C2)c1 (stereo not drawn)	61.4*	-5.2	0.0	12.5	2.3	-6.1
CC(=O)N(O)CCCCCNC(=O)CCC(=O)N(O)CCCCCNC(=O)CCC(=O)N(O)CCCCCN	-6.3	19.1	19.0*	18.3	·	4.9

Assay outcomes from PubChem.
